These results are taken from ChEMBL document CHEMBL1122219, “Synthesis and antiviral activity of water-soluble esters of acyclovir [9-[(2-hydroxyethoxy)methyl]guanine]” (1983).

Type in all cases: functional
Test [1] is filed under the species Oryctolagus cuniculus. Description: Minimum inhibitory concentration required to reduce virus induced cytopathogenicity in primary rabbit kidney cell cultures by 50% against Vesicular stomatitis virus. In general terms: Cytopathic effects are the visible damage that an infection or toxin causes in cultured cells.
The species entered for test [2] is Oryctolagus cuniculus. Description: Minimum inhibitory concentration required to reduce virus induced cytopathogenicity in primary rabbit kidney cell cultures by 50% against HSV-2 ([…]). The procedure, abridged:
(§1)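 Primary rabbit kidney cell cultures infected with HSV-1 strains KOS, McIntyre or F, or HSV-2 strains Lyons, G or 196. Antiviral assays ran 3–4 days, with inhibition of virus-induced cytopathogenicity as the read-out. Cytotoxicity was checked as microscopically visible change in normal cell morphology, up to 400 µg/mL.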

Test [3] is filed under the species Oryctolagus cuniculus. Description: Minimum inhibitory concentration required to reduce virus induced cytopathogenicity in primary rabbit kidney cell cultures by 50% against HSV-2 (196). The procedure, abridged: as §1
The species entered for test [4] is Oryctolagus cuniculus. Kind of test: Minimum inhibitory concentration required to reduce virus induced cytopathogenicity in primary rabbit kidney cell cultures by 50% against Vaccinia virus.
The species named for test [5] is Oryctolagus cuniculus. Kind of test: Minimum inhibitory concentration required to reduce virus induced cytopathogenicity in primary rabbit kidney cell cultures by 50% against HSV-1 (F). In short, it runs like this:
as §1

Test [6] is filed under the species Oryctolagus cuniculus. Kind of test: Minimum inhibitory concentration required to reduce virus induced cytopathogenicity in primary rabbit kidney cell cultures by 50% against HSV-2 (G). In short, it runs like this: as §1
For test [7], the species on record is Oryctolagus cuniculus. Kind of test: Minimum inhibitory concentration required to reduce virus induced cytopathogenicity in primary rabbit kidney cell cultures by 50% against HSV-1 ((KOS). In short, it runs like this:
as §1

The species named for test [8] is Oryctolagus cuniculus. Description: Minimum inhibitory concentration required to reduce virus induced cytopathogenicity in primary rabbit kidney cell cultures by 50% against HSV-1 (McIntyre). The procedure, abridged: as §1

≈ marks a conversion by molar mass, not a printed value. Bounds are passed on as bounds.

For the compound `Nc1nc(O)c2ncn(COCCOC(=O)CCC(=O)[O-])c2n1.[Na+]`, the MIC was over 400 µg/mL in the test listed under Oryctolagus cuniculus [1]; 0.5 µg/mL in the test listed under Oryctolagus cuniculus [2]; 0.4 µg/mL in the test listed under Oryctolagus cuniculus [3]; over 400 µg/mL in the test listed under Oryctolagus cuniculus [4]; 0.7 µg/mL in the test filed under Oryctolagus cuniculus [5]; 0.8 µg/mL in the test listed under Oryctolagus cuniculus [6]. For the same compound, the MIC in the test listed under Oryctolagus cuniculus [7] was 0.7 µg/mL; in the test listed under Oryctolagus cuniculus [8] it was 0.5 µg/mL.
As for `[N-]=[N+]=NCC(=O)OCCOCn1cnc2c(O)nc(N)nc21`, the MIC was determined as 0.04 µg/mL (≈ 0.13 µM) in the test listed under Oryctolagus cuniculus [2]; 0.07 µg/mL (≈ 0.227 µM) in the test filed under Oryctolagus cuniculus [3]; 150 µg/mL (≈ 487 µM) in the test listed under Oryctolagus cuniculus [4]; 0.1 µg/mL (≈ 0.324 µM) in the test filed under Oryctolagus cuniculus [5]; 0.07 µg/mL (≈ 0.227 µM) in the test listed under Oryctolagus cuniculus [6]; 0.1 µg/mL (≈ 0.324 µM) in the test listed under Oryctolagus cuniculus [7]. The same compound gave an MIC in the test listed under Oryctolagus cuniculus [8] of 0.1 µg/mL (≈ 0.324 µM).
Regarding `Cl.NCCC(=O)OCCOCn1cnc2c(O)nc(N)nc21`, the MIC in the test filed under Oryctolagus cuniculus [1] was over 400 µg/mL; in the test filed under Oryctolagus cuniculus [2], 0.1 µg/mL; in the test filed under Oryctolagus cuniculus [3], 0.1 µg/mL; in the test filed under Oryctolagus cuniculus [4] it was 100 µg/mL; in the test listed under Oryctolagus cuniculus [5], 0.5 µg/mL; in the test listed under Oryctolagus cuniculus [6], 0.15 µg/mL. Also, the MIC was 0.2 µg/mL in the test listed under Oryctolagus cuniculus [7] and 0.4 µg/mL in the test listed under Oryctolagus cuniculus [8].
In the case of `CC(N)C(=O)OCCOCn1cnc2c(O)nc(N)nc21.Cl` (stereo not drawn), the MIC is over 400 µg/mL in the test filed under Oryctolagus cuniculus [1]; 0.07 µg/mL in the test filed under Oryctolagus cuniculus [2]; 0.1 µg/mL in the test filed under Oryctolagus cuniculus [3]; 70 µg/mL in the test filed under Oryctolagus cuniculus [4]; 0.4 µg/mL in the test filed under Oryctolagus cuniculus [5]; 0.2 µg/mL in the test listed under Oryctolagus cuniculus [6]. Also, the MIC in the test listed under Oryctolagus cuniculus [7] and in the test listed under Oryctolagus cuniculus [8] was 0.4 µg/mL in each case.
Take `Cl.NCC(=O)OCCOCn1cnc2c(O)nc(N)nc21`: the MIC in the test listed under Oryctolagus cuniculus [1] is over 400 µg/mL; in the test listed under Oryctolagus cuniculus [2] it was 0.04 µg/mL; in the test filed under Oryctolagus cuniculus [3], 0.07 µg/mL; in the test filed under Oryctolagus cuniculus [4] it was 125 µg/mL; in the test listed under Oryctolagus cuniculus [5], 0.1 µg/mL; in the test filed under Oryctolagus cuniculus [6], 0.08 µg/mL. Moreover, the MIC in the test listed under Oryctolagus cuniculus [7] and in the test filed under Oryctolagus cuniculus [8] was 0.1 µg/mL in each case.
Regarding `Nc1nc2c(ncn2COCCO)c(=O)[nH]1` [ACYCLOVIR], the MIC is over 400 µg/mL in the test listed under Oryctolagus cuniculus [1]; 0.04 µg/mL (≈ 0.178 µM) in the test filed under Oryctolagus cuniculus [2]; 0.06 µg/mL (≈ 0.266 µM) in the test filed under Oryctolagus cuniculus [3]; 80 µg/mL (≈ 355 µM) in the test filed under Oryctolagus cuniculus [4]; 0.09 µg/mL (≈ 0.4 µM) in the test listed under Oryctolagus cuniculus [5]; 0.06 µg/mL (≈ 0.266 µM) in the test listed under Oryctolagus cuniculus [6]. Also, the MIC in the test filed under Oryctolagus cuniculus [7] amounted to 0.08 µg/mL (≈ 0.355 µM); in the test filed under Oryctolagus cuniculus [8] it was 0.1 µg/mL (≈ 0.444 µM).
On to `O=c1[nH]c(=O)n([C@H]2C[C@H](O)[C@@H](CO)O2)cc1/C=C/Br` [BRIVUDINE], for which the MIC was over 400 µg/mL in the test listed under Oryctolagus cuniculus [1]; 1 µg/mL (≈ 3 µM) in the test filed under Oryctolagus cuniculus [2]; 4 µg/mL (≈ 12 µM) in the test filed under Oryctolagus cuniculus [3]; 4 µg/mL (≈ 12 µM) in the test filed under Oryctolagus cuniculus [4]; 0.01 µg/mL (≈ 0.03 µM) in the test listed under Oryctolagus cuniculus [5]; 0.8 µg/mL (≈ 2.4 µM) in the test filed under Oryctolagus cuniculus [6]. Also, the MIC in the test listed under Oryctolagus cuniculus [7] and in the test listed under Oryctolagus cuniculus [8] was 0.01 µg/mL (≈ 0.03 µM) throughout.
As to `O=c1[nH]c(=O)n([C@H]2C[C@H](O)[C@@H](CO)O2)cc1I` [IDOXURIDINE], the MIC in the test listed under Oryctolagus cuniculus [1] is over 400 µg/mL; in the test listed under Oryctolagus cuniculus [2], 0.2 µg/mL (≈ 0.565 µM); in the test listed under Oryctolagus cuniculus [3] it was 0.4 µg/mL (≈ 1.13 µM); in the test filed under Oryctolagus cuniculus [4] it was 0.1 µg/mL (≈ 0.282 µM); in the test filed under Oryctolagus cuniculus [5], 0.15 µg/mL (≈ 0.424 µM); in the test filed under Oryctolagus cuniculus [6] it was 0.2 µg/mL (≈ 0.565 µM). For the same compound, the MIC in the test listed under Oryctolagus cuniculus [7] stood at 0.15 µg/mL (≈ 0.424 µM); in the test filed under Oryctolagus cuniculus [8], 0.2 µg/mL (≈ 0.565 µM).
